In one data set the test system is HCT-116. Description: Antiproliferative activity against human HCT-116 cells assessed as cell growth at 1 uM measured after 3 days by [3H]-thymidine incorporation assay relative to control. Particulars: HCT-116, 72 h, time 3 day, read-out: Activity. In kind it is functional. The gist of the method: (§1)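 HCT116 and MDA-MB-231 cells from ATCC, seeded at 3000 cells/well, exposed to inhibitor for three days; 0.04 µCi 3H-thymidine added per well 5 h before harvest onto glass fibre filters, incorporation counted by scintillation and expressed relative to untreated controls. Triplicate wells, at least two independent experiments. Single-point screen at 1 µM; IC50 determined from varying concentrations.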

Another data set deals with MDA-MB-231. Description: Antiproliferative activity against human MDA-MB-231 cells assessed as cell growth at 1 uM measured after 3 days by [3H]-thymidine incorporation assay relative to control. In kind it is functional. Particulars: MDA-MB-231, 72 h, time 3 day, read-out: Activity. The method, boiled down:
as §1
On the technique in general: Incorporation of labelled thymidine or its analogues reports DNA synthesis.

Data set [1] is described as follows: Thermodynamic solubility of compound in water measured after 15 mins RP-HPLC analysis. In kind it is physicochemical. Particulars: read-out: Therm_solubility.
Data set [2] in a line: Stability in water measured after 15 mins RP-HPLC analysis. In kind it is physicochemical. Particulars: buffer, 0.25 h.

The text below walks through data of ChEMBL document CHEMBL4706708, “Improving the solubility of anti-proliferative thieno[2,3-b]quinoline-2-carboxamides” (Bioorg Med Chem, 2021).

SMILES strings stand for the structures. ≈ marks a conversion by molar mass, not a printed value.

As for `CC(=O)c1cc2c(N)c(C(=O)Nc3ccnc4ccccc34)sc2nc1C`, the growth at 1 µM with HCT-116 came to 102%; in the data set with MDA-MB-231 it was 91.6%. Further, the solubility thermodynamic at 0.25 h in data set [1] turned out to be 0.26 µg/mL (≈ 0.691 µM). Moreover, the Stabilty result in data set [2] is “Unstable”.
